Assay results reported in ChEMBL document CHEMBL1828552, “Synthesis and studies of novel 2-(4-cyano-3-trifluoromethylphenyl amino)-4-(quinoline-4-yloxy)-6-(piperazinyl/piperidinyl)-s-triazines as potential antimicrobial, antimycobacterial and anticancer agents” (2011).
In brackets after ≈: the same amount, converted by molar mass.

Assays:
Staphylococcus aureus [1] = experiment: Antibacterial activity against 10^5 CFU/mL Staphylococcus aureus MTCC 96 after 24 hrs by disc diffusion technique; format: functional
How it was run: (§1)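 Disc diffusion on Mueller–Hinton agar poured 5 mm deep. The surface was swabbed with a 10⁵ CFU/mL […] suspension. Filter-paper discs 6.25 mm in diameter were soaked in compound in DMSO and placed on the agar. Plates were incubated 24 h at 37 ± 1 °C, and the inhibition zone was measured in mm. A DMSO disc served as blank.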

Staphylococcus aureus [2] = experiment: Antibacterial activity against 10^5 CFU/mL Staphylococcus aureus MTCC 96 after 24 hrs by agar streak dilution method; format: functional; conditions: MTCC 96, 24 h
How it was run: (§2)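 Agar streak dilution. Stock 100 µg/mL in DMSO; graded amounts were mixed into molten nutrient agar and poured at 4–5 mm depth. Plates carried serial dilutions over […]. About 10⁵ CFU/mL of each bacterium was applied, and plates were incubated at 37 ± 1 °C for 24 h. MIC was read from the dilution series.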

Bacillus cereus [3] = experiment: Antibacterial activity against 10^5 CFU/mL Bacillus cereus MTCC 619 after 24 hrs by disc diffusion technique; format: functional; how it was run: as §1
Bacillus cereus [4] = experiment: Antibacterial activity against 10^5 CFU/mL Bacillus cereus MTCC 619 after 24 hrs by agar streak dilution method; format: functional; conditions: MTCC 619, 24 h; how it was run: as §2
DU-145 = experiment: Cytotoxicity against […] human DU145 cells after 48 hrs by SRB assay; format: functional; conditions: DU-145, 48 h
How it was run: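 SRB assay in DU-145 cells grown in RPMI 1640 with 10% FBS and 2 mM L-glutamine. Cells were plated and held 24 h before addition of four 10-fold concentrations. After 48 h, cells were TCA-fixed, stained with 0.4% SRB and read at 540 nm. GI50, TGI and LC50 were derived against time-zero and control wells; each value is the mean of three experiments.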

Escherichia coli [5] = experiment: Antibacterial activity against 10^5 CFU/mL Escherichia coli MTCC 739 after 24 hrs by disc diffusion technique; format: functional; how it was run: as §1
Escherichia coli [6] = experiment: Antibacterial activity against 10^5 CFU/mL Escherichia coli MTCC 739 after 24 hrs by agar streak dilution method; format: functional; conditions: MTCC 739, 24 h; how it was run: as §2
Pseudomonas aeruginosa [7] = experiment: Antibacterial activity against 10^5 CFU/mL Pseudomonas aeruginosa MTCC 741 after 24 hrs by disc diffusion technique; format: functional; how it was run: as §1
Pseudomonas aeruginosa [8] = experiment: Antibacterial activity against 10^5 CFU/mL Pseudomonas aeruginosa MTCC 741 after 24 hrs by agar streak dilution method; format: functional; conditions: MTCC 741, 24 h; how it was run: as §2
Klebsiella pneumoniae [9] = experiment: Antibacterial activity against 10^5 CFU/mL Klebsiella pneumoniae MTCC 109 after 24 hrs by disc diffusion technique; format: functional; how it was run: as §1
Klebsiella pneumoniae [10] = experiment: Antibacterial activity against 10^5 CFU/mL Klebsiella pneumoniae MTCC 109 after 24 hrs by agar streak dilution method; format: functional; conditions: MTCC 109, 24 h; how it was run: as §2
Salmonella typhi [11] = experiment: Antibacterial activity against 10^5 CFU/mL Salmonella typhi MTCC 733 after 24 hrs by disc diffusion technique; format: functional, Salmonella enterica subsp. enterica serovar Typhi
How it was run: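 Disc diffusion. Mueller-Hinton agar autoclaved 120 °C 30 min, poured 5 mm deep. Surface swabbed with 10⁵ CFU/mL suspension […]. 6.25 mm filter-paper discs soaked in compound in DMSO; DMSO-only disc as blank. Incubated 37 ± 1 °C, 24 h for bacteria or 48 h for fungi. Ciprofloxacin and ketoconazole discs as reference drugs. Inhibition zone measured in mm.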

Salmonella typhi [12] = experiment: Antibacterial activity against 10^5 CFU/mL Salmonella typhi MTCC 733 after 24 hrs by agar streak dilution method; format: functional, Salmonella enterica subsp. enterica serovar Typhi; conditions: Salmonella enterica, MTCC 733, 24 h
Proteus vulgaris [13] = experiment: Antibacterial activity against 10^5 CFU/mL Proteus vulgaris MTCC 1771 after 24 hrs by disc diffusion technique; format: functional; how it was run: as §1
Proteus vulgaris [14] = experiment: Antibacterial activity against 10^5 CFU/mL Proteus vulgaris MTCC 1771 after 24 hrs by agar streak dilution method; format: functional; conditions: MTCC 1771, 24 h; how it was run: as §2
Shigella flexneri [15] = experiment: Antibacterial activity against 10^5 CFU/mL Shigella flexneri MTCC 1457 after 24 hrs by disc diffusion technique; format: functional; how it was run: as §1
Shigella flexneri [16] = experiment: Antibacterial activity against 10^5 CFU/mL Shigella flexneri MTCC 1457 after 24 hrs by agar streak dilution method; format: functional; conditions: MTCC 1457, 24 h; how it was run: as §2
Aspergillus niger [17] = experiment: Antifungal activity against 10^5 CFU/mL Aspergillus niger MTCC 282 after 48 hrs by disc diffusion technique; format: functional
Aspergillus niger [18] = experiment: Antifungal activity against 10^5 CFU/mL Aspergillus niger MTCC 282 after 48 hrs by agar streak dilution method; format: functional; conditions: MTCC 282, 48 h
How it was run: (§3)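 Agar streak dilution for fungi. Stock 100 µg/mL in DMSO; graded amounts were mixed into molten Sabouraud dextrose agar and poured at 4–5 mm depth. Serial dilutions ran over […]. About 10⁵ CFU/mL inoculum was applied, with incubation at 37 ± 1 °C for 48 h. MIC was read from the dilution series.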

Aspergillus fumigatus [19] = experiment: Antifungal activity against 10^5 CFU/mL Aspergillus fumigatus MTCC 343 after 48 hrs by disc diffusion technique; format: functional
Aspergillus fumigatus [20] = experiment: Antifungal activity against 10^5 CFU/mL Aspergillus fumigatus MTCC 343 after 48 hrs by agar streak dilution method; format: functional; conditions: MTCC 343, 48 h; how it was run: as §3
Aspergillus clavatus [21] = experiment: Antifungal activity against 10^5 CFU/mL Aspergillus clavatus MTCC 1323 after 48 hrs by disc diffusion technique; format: functional
Aspergillus clavatus [22] = experiment: Antifungal activity against 10^5 CFU/mL Aspergillus clavatus MTCC 1323 after 48 hrs by agar streak dilution method; format: functional; conditions: MTCC 1323, 48 h; how it was run: as §3
Candida albicans [23] = experiment: Antifungal activity against 10^5 CFU/mL Candida albicans MTCC 183 after 48 hrs by disc diffusion technique; format: functional
Candida albicans [24] = experiment: Antifungal activity against 10^5 CFU/mL Candida albicans MTCC 183 after 48 hrs by agar streak dilution method; format: functional; conditions: MTCC 183, 48 h; how it was run: as §3

CC(=O)N1CCN(c2nc(Nc3ccc(C#N)c(C(F)(F)F)c3)nc(Oc3ccnc4ccccc34)n2)CC1
inhibition zone (IZ) (Staphylococcus aureus [1]): 26 mm
MIC (Staphylococcus aureus [2]): 12.5 µg/mL (≈ 23.4 µM)
inhibition zone (IZ) (Bacillus cereus [3]): 24 mm
MIC (Bacillus cereus [4]): 12.5 µg/mL (≈ 23.4 µM)
GI50 (DU-145): 75.1 µM
LC50 (concentration giving 50% net cell kill relative to time zero) (DU-145): > 100 µM
TGI (DU-145): > 100 µM
inhibition zone (IZ) (Escherichia coli [5]): 24 mm
MIC (Escherichia coli [6]): 12.5 µg/mL (≈ 23.4 µM)
inhibition zone (IZ) (Pseudomonas aeruginosa [7]): 24 mm
MIC (Pseudomonas aeruginosa [8]): 12.5 µg/mL (≈ 23.4 µM)
inhibition zone (IZ) (Klebsiella pneumoniae [9]): 23 mm
MIC (Klebsiella pneumoniae [10]): 50 µg/mL (≈ 93.5 µM)
inhibition zone (IZ) (Salmonella typhi [11]): 23 mm
MIC (Salmonella typhi [12]): 100 µg/mL (≈ 187 µM)
inhibition zone (IZ) (Proteus vulgaris [13]): 27 mm
MIC (Proteus vulgaris [14]): 6.25 µg/mL (≈ 11.7 µM)
inhibition zone (IZ) (Shigella flexneri [15]): 23 mm
MIC (Shigella flexneri [16]): 25 µg/mL (≈ 46.8 µM)
inhibition zone (IZ) (Aspergillus niger [17]): 21 mm
MIC (Aspergillus niger [18]): 100 µg/mL (≈ 187 µM)
inhibition zone (IZ) (Aspergillus fumigatus [19]): 21 mm
MIC (Aspergillus fumigatus [20]): 100 µg/mL (≈ 187 µM)
inhibition zone (IZ) (Aspergillus clavatus [21]): 27 mm
MIC (Aspergillus clavatus [22]): 12.5 µg/mL (≈ 23.4 µM)
inhibition zone (IZ) (Candida albicans [23]): 17 mm
MIC (Candida albicans [24]): 100 µg/mL (≈ 187 µM)

CC(C)N1CCN(c2nc(Nc3ccc(C#N)c(C(F)(F)F)c3)nc(Oc3ccnc4ccccc34)n2)CC1
inhibition zone (IZ) (Staphylococcus aureus [1]): 23 mm
MIC (Staphylococcus aureus [2]): 50 µg/mL (≈ 93.5 µM)
inhibition zone (IZ) (Bacillus cereus [3]): 22 mm
MIC (Bacillus cereus [4]): 50 µg/mL (≈ 93.5 µM)
GI50 (DU-145): > 100 µM
LC50 (concentration giving 50% net cell kill relative to time zero) (DU-145): > 100 µM
TGI (DU-145): > 100 µM
inhibition zone (IZ) (Escherichia coli [5]): 22 mm
MIC (Escherichia coli [6]): 50 µg/mL (≈ 93.5 µM)
inhibition zone (IZ) (Pseudomonas aeruginosa [7]): 22 mm
MIC (Pseudomonas aeruginosa [8]): 25 µg/mL (≈ 46.8 µM)
inhibition zone (IZ) (Klebsiella pneumoniae [9]): 21 mm
MIC (Klebsiella pneumoniae [10]): 100 µg/mL (≈ 187 µM)
inhibition zone (IZ) (Salmonella typhi [11]): 21 mm
MIC (Salmonella typhi [12]): 100 µg/mL (≈ 187 µM)
inhibition zone (IZ) (Proteus vulgaris [13]): 21 mm
MIC (Proteus vulgaris [14]): 100 µg/mL (≈ 187 µM)
inhibition zone (IZ) (Shigella flexneri [15]): 21 mm
MIC (Shigella flexneri [16]): 50 µg/mL (≈ 93.5 µM)
inhibition zone (IZ) (Aspergillus niger [17]): <10 mm
MIC (Aspergillus niger [18]): 100 µg/mL (≈ 187 µM)
inhibition zone (IZ) (Aspergillus fumigatus [19]): 17 mm
MIC (Aspergillus fumigatus [20]): 100 µg/mL (≈ 187 µM)
inhibition zone (IZ) (Aspergillus clavatus [21]): 17 mm
MIC (Aspergillus clavatus [22]): 100 µg/mL (≈ 187 µM)
inhibition zone (IZ) (Candida albicans [23]): 18 mm
MIC (Candida albicans [24]): 100 µg/mL (≈ 187 µM)

N#Cc1ccc(Nc2nc(Oc3ccnc4ccccc34)nc(N3CCN(c4ccccn4)CC3)n2)cc1C(F)(F)F
inhibition zone (IZ) (Staphylococcus aureus [1]): 21 mm
MIC (Staphylococcus aureus [2]): 100 µg/mL (≈ 176 µM)
inhibition zone (IZ) (Bacillus cereus [3]): 19 mm
MIC (Bacillus cereus [4]): 100 µg/mL (≈ 176 µM)
GI50 (DU-145): 85.9 µM
LC50 (concentration giving 50% net cell kill relative to time zero) (DU-145): > 100 µM
TGI (DU-145): > 100 µM
inhibition zone (IZ) (Escherichia coli [5]): 19 mm
MIC (Escherichia coli [6]): 100 µg/mL (≈ 176 µM)
inhibition zone (IZ) (Pseudomonas aeruginosa [7]): 16 mm
MIC (Pseudomonas aeruginosa [8]): 100 µg/mL (≈ 176 µM)
inhibition zone (IZ) (Klebsiella pneumoniae [9]): 17 mm
MIC (Klebsiella pneumoniae [10]): 100 µg/mL (≈ 176 µM)
inhibition zone (IZ) (Salmonella typhi [11]): 15 mm
MIC (Salmonella typhi [12]): 100 µg/mL (≈ 176 µM)
inhibition zone (IZ) (Proteus vulgaris [13]): 16 mm
MIC (Proteus vulgaris [14]): 100 µg/mL (≈ 176 µM)
inhibition zone (IZ) (Shigella flexneri [15]): 16 mm
MIC (Shigella flexneri [16]): 100 µg/mL (≈ 176 µM)
inhibition zone (IZ) (Aspergillus niger [17]): <10 mm
MIC (Aspergillus niger [18]): 100 µg/mL (≈ 176 µM)
inhibition zone (IZ) (Aspergillus fumigatus [19]): 12 mm
MIC (Aspergillus fumigatus [20]): 100 µg/mL (≈ 176 µM)
inhibition zone (IZ) (Aspergillus clavatus [21]): <10 mm
MIC (Aspergillus clavatus [22]): 100 µg/mL (≈ 176 µM)
inhibition zone (IZ) (Candida albicans [23]): 13 mm
MIC (Candida albicans [24]): 100 µg/mL (≈ 176 µM)
